In brackets after ≈: the same amount, converted by molar mass.
Columns and labels:
[1] = test system: Enterococcus faecalis; experiment: In vitro minimum inhibitory concentration against Enterococcus faecalis ATCC 29212; assay type: functional
Procedure, shortened: (§1)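 Broth microdilution per NCCLS guidelines. Doubling dilutions from 32-1 µg/mL in Mueller Hinton medium. Final inoculum 1-5 × 10^5 cfu/mL. Plates incubated overnight in ambient air at 35 °C. Linezolid and streptomycin run as controls.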

[2] = test system: Enterococcus faecalis; experiment: In vitro minimum inhibitory concentration against vancomycin-resistant Enterococcus faecalis NCTC 12201; assay type: functional; procedure, shortened: as §1
[3] = test system: Staphylococcus aureus; experiment: In vitro minimum inhibitory concentration of compound against Staphylococcus aureus ATCC 49951 (Smith); assay type: functional; procedure, shortened: as §1
[4] = test system: Staphylococcus aureus; experiment: In vitro minimum inhibitory concentration of compound against Methicillin-sensitive Staphylococcus aureus ATCC 29213; assay type: functional; procedure, shortened: as §1
[5] = test system: Mycolicibacterium smegmatis; experiment: In vitro minimum inhibitory concentration of compound against Mycobacterium smegmatis MTCC 006; assay type: functional
[6] = test system: Enterococcus faecium; experiment: In vitro minimum inhibitory concentration against vancomycin-resistant Enterococcus faecium NCTC 12202; assay type: functional; procedure, shortened: as §1
[7] = test system: Staphylococcus aureus; experiment: In vitro minimum inhibitory concentration of compound against Methicillin-resistant Staphylococcus aureus ATCC 33591

CC(=O)NC[C@H]1CN(c2ccc(/C=C(\C#N)c3nc4ccccc4s3)cc2)C(=O)O1
MIC [1]: > 32 µg/mL | MIC [2]: > 32 µg/mL | MIC [3]: > 32 µg/mL | MIC [4]: > 32 µg/mL | MIC [5]: > 32 µg/mL | MIC [6]: > 32 µg/mL

CC(=O)NC[C@H]1CN(c2ccc(/C=C(\C#N)n3nc4ccccc4n3)c(F)c2)C(=O)O1
MIC [7]: 16 µg/mL (≈ 38.1 µM) | MIC [1]: 32 µg/mL (≈ 76.1 µM) | MIC [2]: 32 µg/mL (≈ 76.1 µM) | MIC [3]: 16 µg/mL (≈ 38.1 µM) | MIC [4]: 8 µg/mL (≈ 19 µM) | MIC [5]: > 32 µg/mL | MIC [6]: 32 µg/mL (≈ 76.1 µM)

CC(=O)NC[C@H]1CN(c2ccc(/C=C(\C#N)c3nc4ccccc4o3)cc2)C(=O)O1
MIC [1]: > 32 µg/mL | MIC [2]: > 32 µg/mL | MIC [3]: > 32 µg/mL | MIC [4]: > 32 µg/mL | MIC [5]: > 32 µg/mL | MIC [6]: > 32 µg/mL

CC(=O)NC[C@H]1CN(c2ccc(/C=C(\C#N)n3nc4ccccc4n3)cc2)C(=O)O1
MIC [7]: 8 µg/mL (≈ 19.9 µM) | MIC [1]: 8 µg/mL (≈ 19.9 µM) | MIC [2]: 8 µg/mL (≈ 19.9 µM) | MIC [3]: 8 µg/mL (≈ 19.9 µM) | MIC [4]: 8 µg/mL (≈ 19.9 µM) | MIC [5]: > 32 µg/mL | MIC [6]: 8 µg/mL (≈ 19.9 µM)

CC(=O)NC[C@H]1CN(c2ccc(/C=C(\C#N)c3nc4ccccc4n3C)cc2)C(=O)O1
MIC [1]: > 32 µg/mL | MIC [2]: > 32 µg/mL | MIC [3]: > 32 µg/mL | MIC [4]: > 32 µg/mL | MIC [5]: > 32 µg/mL | MIC [6]: > 32 µg/mL

CC(=O)NC[C@H]1CN(c2ccc(/C=C(\C#N)n3nnc4ccccc43)cc2)C(=O)O1
MIC [7]: 16 µg/mL (≈ 39.8 µM) | MIC [1]: 32 µg/mL (≈ 79.5 µM) | MIC [2]: 32 µg/mL (≈ 79.5 µM) | MIC [3]: 16 µg/mL (≈ 39.8 µM) | MIC [4]: 16 µg/mL (≈ 39.8 µM) | MIC [5]: > 32 µg/mL | MIC [6]: 32 µg/mL (≈ 79.5 µM)

CC(=O)NC[C@H]1CN(c2ccc(/C=C(/C#N)n3nnc4ccccc43)cc2)C(=O)O1
MIC [7]: > 32 µg/mL | MIC [1]: > 32 µg/mL | MIC [2]: > 32 µg/mL | MIC [3]: > 32 µg/mL | MIC [4]: > 32 µg/mL | MIC [5]: > 32 µg/mL | MIC [6]: > 32 µg/mL

CC(=O)NC[C@H]1CN(c2ccc(/C=C(\C#N)c3nc4ccccc4[nH]3)cc2)C(=O)O1
MIC [1]: > 32 µg/mL | MIC [2]: > 32 µg/mL | MIC [3]: > 32 µg/mL | MIC [4]: > 32 µg/mL | MIC [5]: > 32 µg/mL | MIC [6]: > 32 µg/mL

C/C(S)=N/C[C@H]1CN(c2ccc(/C=C(\C#N)n3nc4ccccc4n3)cc2)C(=O)O1
MIC [7]: 2 µg/mL (≈ 4.78 µM) | MIC [1]: 4 µg/mL (≈ 9.56 µM) | MIC [2]: 4 µg/mL (≈ 9.56 µM) | MIC [3]: 2 µg/mL (≈ 4.78 µM) | MIC [4]: 2 µg/mL (≈ 4.78 µM) | MIC [5]: > 32 µg/mL | MIC [6]: 4 µg/mL (≈ 9.56 µM)

CN[C@@H]1[C@H](O[C@H]2[C@H](O[C@H]3[C@H](O)[C@@H](O)[C@H](N=C(N)N)[C@@H](O)[C@@H]3N=C(N)N)O[C@@H](C)[C@]2(O)C=O)O[C@@H](CO)[C@H](O)[C@H]1O [STREPTOMYCIN]
MIC [7]: > 32 µg/mL | MIC [1]: > 32 µg/mL | MIC [2]: > 32 µg/mL | MIC [3]: 2 µg/mL (≈ 3.44 µM) | MIC [4]: 4 µg/mL (≈ 6.88 µM) | MIC [5]: 0.5 µg/mL (≈ 0.86 µM) | MIC [6]: 32 µg/mL (≈ 55 µM)

CC(=O)NC[C@H]1CN(c2ccc(/C=C(\C#N)n3cnc4ccccc43)cc2)C(=O)O1
MIC [7]: 16 µg/mL (≈ 39.9 µM) | MIC [1]: 32 µg/mL (≈ 79.7 µM) | MIC [2]: 32 µg/mL (≈ 79.7 µM) | MIC [3]: 16 µg/mL (≈ 39.9 µM) | MIC [4]: 16 µg/mL (≈ 39.9 µM) | MIC [5]: > 32 µg/mL | MIC [6]: 32 µg/mL (≈ 79.7 µM)

CC(=O)NC[C@H]1CN(c2ccc(N3CCOCC3)c(F)c2)C(=O)O1 [LINEZOLID]
MIC [5]: 2 µg/mL (≈ 5.93 µM) | MIC [6]: 2 µg/mL (≈ 5.93 µM)
